Key:
[1] = test system: Panel (Carcinoma cell lines); assay: sc score: subcutaneous implants. measured as in vivo hollow fiber assay in minimum of 12 human cancer cell lines; format: functional
[2] = test system: Panel (Carcinoma cell lines); assay: ip score (intraperitoneal implants) measured as in vivo hollow fiber assay in minimum of 12 human cancer cell lines; format: functional
[3] = Half-lethal concentration against COLO,HCC2998,HCT116,SK-MEL-2 cell lines.; format: functional, Homo sapiens
Summary of the method: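 NCI in vitro human tumor cell line screen. After a 24 h drug-free incubation, compounds were added at five 10-fold dilutions, with a maximum of 10^-4 M (test range 10^-4 to 10^-8 M). Cells were exposed for 2 days. Growth was read from the change in protein-stain optical density, and the half-lethal concentration (LC50) was derived for each cell line.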

Cancer cell lines = assay: Cell kill activity against cancer cell lines; No; format: functional, cell-based; settings: Homo sapiens

Compound: CC(=O)N[C@@H]1[C@H](OCc2ccccc2)O[C@@H](CO)[C@@H](O)[C@@H]1OCC(=O)N[C@@H](C)C(=O)N[C@H](CCC(=O)NCCCCCNc1c2ccccc2nc2cccc([N+](=O)[O-])c12)C(N)=O
- Subcut score [1]: 8
- Ip score [2]: 16
- MID log LC50 [3]: -5.82 M

Compound: CC(=O)N[C@@H]1[C@H](OCc2ccccc2)O[C@@H](CO)[C@@H](O)[C@@H]1OCC(=O)N1CCC[C@H]1C(=O)N[C@H](CCC(=O)NCCCCCNc1c2ccccc2nc2cccc([N+](=O)[O-])c12)C(N)=O
- Subcut score [1]: 0
- Ip score [2]: 14
- MID log LC50 [3]: -5.51 M

Compound: CC(=O)N[C@@H]1[C@H](OCc2ccccc2)O[C@@H](COC(=O)CCCCCNc2ccc([N+](=O)[O-])c3nc4ccc(O)cc4c(O)c23)[C@@H](O)[C@@H]1OC(C)C(=O)N[C@@H](C)C(=O)N[C@H](CCC(N)=O)C(=O)OCc1ccccc1 (stereo partly specified)
- MID log LC50 [3]: -4.23 M

Compound: CC(=O)N[C@@H]1[C@H](OCc2ccccc2)O[C@@H](CO)[C@@H](O)[C@@H]1OCC(=O)N[C@@H](C)C(=O)N[C@H](CCC(=O)NCCCNc1c2ccccc2nc2cccc([N+](=O)[O-])c12)C(N)=O
- Subcut score [1]: 2
- cell kill activity (Cancer cell lines): No cell kill activity
- Ip score [2]: 2
- MID log LC50 [3]: -4.97 M

Compound: CC(=O)N[C@@H]1[C@H](OCc2ccccc2)O[C@@H](CO)[C@@H](O)[C@@H]1OC(C)C(=O)N[C@H](C(=O)N[C@H](CCC(=O)NCCCCNc1c2ccccc2nc2cccc([N+](=O)[O-])c12)C(N)=O)C(C)C (stereo partly specified)
- Subcut score [1]: 2
- Ip score [2]: 32
- MID log LC50 [3]: -4.17 M

Compound: COC(=O)[C@@H](CCC(N)=O)NC(=O)[C@@H](NC(=O)C(C)O[C@H]1[C@H](O)[C@H](COC(=O)CCCCCCCCCCNC(=O)c2ccc([N+](=O)[O-])c3c(O)c4ccccc4nc23)O[C@@H](OCc2ccccc2)[C@H]1NC(C)=O)C(C)C (stereo partly specified)
- MID log LC50 [3]: -4.25 M

Compound: CC(=O)N[C@@H]1[C@H](OCc2ccccc2)O[C@@H](COC(=O)CCNc2c3ccccc3nc3cccc([N+](=O)[O-])c23)[C@@H](O)[C@@H]1OC(C)C(=O)N[C@@H](C)C(=O)N[C@H](CCC(N)=O)C(=O)OCc1ccccc1 (stereo partly specified)
- MID log LC50 [3]: -4.42 M

Compound: CC(=O)N[C@@H]1[C@H](OCc2ccccc2)O[C@@H](CO)[C@@H](O)[C@@H]1OCC(=O)N[C@@H](C)C(=O)N[C@H](CCC(=O)NCCCCNc1c2ccccc2nc2cccc([N+](=O)[O-])c12)C(N)=O
- Subcut score [1]: 2
- Ip score [2]: 4
- MID log LC50 [3]: -4.26 M

Compound: CC(=O)N[C@@H]1[C@H](OCc2ccccc2)O[C@@H](CO)[C@@H](O)[C@@H]1OC(C)C(=O)N[C@@H](C)C(=O)N[C@H](CCC(=O)NCCNCCNc1c2ccccc2nc2cccc([N+](=O)[O-])c12)C(N)=O (stereo partly specified)
- Subcut score [1]: 4
- cell kill activity (Cancer cell lines): No cell kill activity
- Ip score [2]: 2
- MID log LC50 [3]: -4.56 M

Compound: CC(=O)N[C@@H]1[C@H](OCc2ccccc2)O[C@@H](CO)[C@@H](O)[C@@H]1OC(C)C(=O)N[C@@H](C)C(=O)N[C@H](CCC(=O)NCCCCNc1c2ccccc2nc2cccc([N+](=O)[O-])c12)C(N)=O (stereo partly specified)
- Subcut score [1]: 12
- Ip score [2]: 4
- MID log LC50 [3]: -5.49 M

Reference: ChEMBL document CHEMBL1134656, “Synthesis and antitumor activity of conjugates of muramyldipeptide, normuramyldipeptide, and desmuramylpeptides with acridine/acridone derivatives” (2001)
